From publication PMC6172068 (Cancer Science, 2018)
Marks after values point to notes of the source that are not given here.

Assay: Safety and tolerability
Format: in vivo, Japanese patients
Summary of the method: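 In this open-label study, once-daily oral dosing escalated 20–300 mg/d by Bayesian continual reassessment. DLTs were judged from Cycles 0 and 1, and MTD/RD came from the posterior mean DLT rate plus investigator assessment. Treatment-emergent AEs were graded by NCI-CTCAE v4.0 for seriousness, duration and relatedness. The safety analysis set comprised all patients given ≥1 dose.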

SMILES: CCc1nc(C(N)=O)c(Nc2ccc(N3CCC(N4CCN(C)CC4)CC3)c(OC)c2)nc1NC1CCOCC1 [gilteritinib]
- AEs leading to discontinuation of the study drug (20 mg (n = 1)): 0 n (%)
- Any AE (20 mg (n = 1)): 1 (100%) n (%)
- Deaths (20 mg (n = 1)): 0 n (%)
- Drug-related AE (20 mg (n = 1)): 1 (100%) n (%)
- Drug-related AEs leading to discontinuation of the study drug (20 mg (n = 1)): 0 n (%)
- Drug-related grade ≥3 AEs (20 mg (n = 1)): 0 n (%)
- Drug-related serious AEs (20 mg (n = 1)): 0 n (%)
- Grade ≥3 AEs (20 mg (n = 1)): 1 (100%) n (%)
- Serious AE: Acute cholangitis (20 mg (n = 1)): 0 n (%)
- Serious AE: Bronchopneumonia (20 mg (n = 1)): 0 n (%)
- Serious AE: Bronchopulmonary aspergillosis (20 mg (n = 1)): 0 n (%)
- Serious AE: Cardiomyopathy (20 mg (n = 1)): 0 n (%)
- Serious AE: Device-related infection (20 mg (n = 1)): 0 n (%)
- Serious AE: Edema (20 mg (n = 1)): 0 n (%)
- Serious AE: Febrile neutropenia (20 mg (n = 1)): 0 n (%)
- Serious AE: Increased level of fibrin degradation products (20 mg (n = 1)): 0 n (%)
- Serious AE: Pneumonia (20 mg (n = 1)): 0 n (%)
- Serious AE: Sepsis (20 mg (n = 1)): 0 n (%)
- Serious AE: Subdural hematoma (20 mg (n = 1)): 0 n (%)
- Serious AEs (20 mg (n = 1)): 0 n (%)
- AEs leading to discontinuation of the study drug (40 mg (n = 4)): 1 (25%) n (%)
- Any AE (40 mg (n = 4)): 4 (100%) n (%)
- Deaths (40 mg (n = 4)): 0 n (%)
- Drug-related AE (40 mg (n = 4)): 3 (75%) n (%)
- Drug-related AEs leading to discontinuation of the study drug (40 mg (n = 4)): 1 (25%) n (%)
- Drug-related grade ≥3 AEs (40 mg (n = 4)): 1 (25%) n (%)
- Drug-related serious AEs (40 mg (n = 4)): 1 (25%) n (%)
- Grade ≥3 AEs (40 mg (n = 4)): 2 (50%) n (%)
- Serious AE: Acute cholangitis (40 mg (n = 4)): 0 n (%)
- Serious AE: Bronchopneumonia (40 mg (n = 4)): 0 n (%)
- Serious AE: Bronchopulmonary aspergillosis (40 mg (n = 4)): 0 n (%)
- Serious AE: Cardiomyopathy (40 mg (n = 4)): 0 n (%)
- Serious AE: Device-related infection (40 mg (n = 4)): 1 (25%) n (%)
- Serious AE: Edema (40 mg (n = 4)): 1 (25%) n (%)
- Serious AE: Febrile neutropenia (40 mg (n = 4)): 0 n (%)
- Serious AE: Increased level of fibrin degradation products (40 mg (n = 4)): 0 n (%)
- Serious AE: Pneumonia (40 mg (n = 4)): 1 (25%) n (%)
- Serious AE: Sepsis (40 mg (n = 4)): 0 n (%)
- Serious AE: Subdural hematoma (40 mg (n = 4)): 0 n (%)
- Serious AEs (40 mg (n = 4)): 1 (25%) n (%)
- AE resulting in permanent discontinuation: pneumonia (40 mg/d): 1 n
- AEs leading to discontinuation of the study drug (80 mg (n = 4)): 1 (25%) n (%)
- Any AE (80 mg (n = 4)): 4 (100%) n (%)
- Drug-related AE (80 mg (n = 4)): 3 (75%) n (%)
- Drug-related AEs leading to discontinuation of the study drug (80 mg (n = 4)): 1 (25%) n (%)
- Drug-related grade ≥3 AEs (80 mg (n = 4)): 1 (25%) n (%)
- Drug-related serious AEs (80 mg (n = 4)): 1 (25%) n (%)
- Grade ≥3 AEs (80 mg (n = 4)): 2 (50%) n (%)
- Serious AE: Acute cholangitis (80 mg (n = 4)): 1 (25%) n (%)
- Serious AE: Bronchopneumonia (80 mg (n = 4)): 1 (25%) n (%)
- Serious AE: Bronchopulmonary aspergillosis (80 mg (n = 4)): 0 n (%)
- Serious AE: Cardiomyopathy (80 mg (n = 4)): 0 n (%)
- Serious AE: Device-related infection (80 mg (n = 4)): 0 n (%)
- Serious AE: Edema (80 mg (n = 4)): 0 n (%)
- Serious AE: Febrile neutropenia (80 mg (n = 4)): 0 n (%)
- Serious AE: Increased level of fibrin degradation products (80 mg (n = 4)): 0 n (%)
- Serious AE: Pneumonia (80 mg (n = 4)): 0 n (%)
- Serious AE: Sepsis (80 mg (n = 4)): 1 (25%) n (%)
- Serious AE: Subdural hematoma (80 mg (n = 4)): 1 (25%) n (%)
- Serious AEs (80 mg (n = 4)): 1 (25%) n (%)
- Deaths (80 mg (n = 4), cause of death considered related to the study drug): 1 (25%) ^a n (%)
- AE resulting in permanent discontinuation: subdural hematoma (80 mg/d): 1 n
- AEs leading to discontinuation of the study drug (120 mg (n = 4)): 0 n (%)
- Any AE (120 mg (n = 4)): 4 (100%) n (%)
- Deaths (120 mg (n = 4)): 0 n (%)
- Drug-related AE (120 mg (n = 4)): 4 (100%) n (%)
- Drug-related AEs leading to discontinuation of the study drug (120 mg (n = 4)): 0 n (%)
- Drug-related grade ≥3 AEs (120 mg (n = 4)): 1 (25%) n (%)
- Drug-related serious AEs (120 mg (n = 4)): 0 n (%)
- Grade ≥3 AEs (120 mg (n = 4)): 2 (50%) n (%)
- Serious AE: Acute cholangitis (120 mg (n = 4)): 0 n (%)
- Serious AE: Bronchopneumonia (120 mg (n = 4)): 0 n (%)
- Serious AE: Bronchopulmonary aspergillosis (120 mg (n = 4)): 0 n (%)
- Serious AE: Cardiomyopathy (120 mg (n = 4)): 0 n (%)
- Serious AE: Device-related infection (120 mg (n = 4)): 0 n (%)
- Serious AE: Edema (120 mg (n = 4)): 0 n (%)
- Serious AE: Febrile neutropenia (120 mg (n = 4)): 0 n (%)
- Serious AE: Increased level of fibrin degradation products (120 mg (n = 4)): 0 n (%)
- Serious AE: Pneumonia (120 mg (n = 4)): 0 n (%)
- Serious AE: Sepsis (120 mg (n = 4)): 0 n (%)
- Serious AE: Subdural hematoma (120 mg (n = 4)): 0 n (%)
- Serious AEs (120 mg (n = 4)): 0 n (%)
- DLT: grade 3 tumor lysis syndrome (120 mg/d): 1 n
- AEs leading to discontinuation of the study drug (200 mg (n = 9)): 2 (22.2%) n (%)
- Any AE (200 mg (n = 9)): 9 (100%) n (%)
- Deaths (200 mg (n = 9)): 0 n (%)
- Drug-related AE (200 mg (n = 9)): 9 (100%) n (%)
- Drug-related AEs leading to discontinuation of the study drug (200 mg (n = 9)): 1 (11.1%) n (%)
- Drug-related grade ≥3 AEs (200 mg (n = 9)): 4 (44.4%) n (%)
- Drug-related serious AEs (200 mg (n = 9)): 2 (22.2%) n (%)
- Grade ≥3 AEs (200 mg (n = 9)): 7 (77.8%) n (%)
- Serious AE: Acute cholangitis (200 mg (n = 9)): 0 n (%)
- Serious AE: Bronchopneumonia (200 mg (n = 9)): 0 n (%)
- Serious AE: Bronchopulmonary aspergillosis (200 mg (n = 9)): 1 (11.1%) n (%)
- Serious AE: Cardiomyopathy (200 mg (n = 9)): 1 (11.1%) n (%)
- Serious AE: Device-related infection (200 mg (n = 9)): 0 n (%)
- Serious AE: Edema (200 mg (n = 9)): 0 n (%)
- Serious AE: Febrile neutropenia (200 mg (n = 9)): 1 (11.1%) n (%)
- Serious AE: Increased level of fibrin degradation products (200 mg (n = 9)): 1 (11.1%) n (%)
- Serious AE: Pneumonia (200 mg (n = 9)): 0 n (%)
- Serious AE: Sepsis (200 mg (n = 9)): 0 n (%)
- Serious AE: Subdural hematoma (200 mg (n = 9)): 1 (11.1%) n (%)
- Serious AEs (200 mg (n = 9)): 5 (55.6%) n (%)
- AE resulting in permanent discontinuation: elevated blood creatine phosphokinase (200 mg/d): 1 n
- AE resulting in permanent discontinuation: delirium (200 mg/d, not considered drug-related): 1 n
- AEs leading to discontinuation of the study drug (300 mg (n = 2)): 2 (100%) n (%)
- Any AE (300 mg (n = 2)): 2 (100%) n (%)
- Deaths (300 mg (n = 2)): 0 n (%)
- Drug-related AE (300 mg (n = 2)): 2 (100%) n (%)
- Drug-related AEs leading to discontinuation of the study drug (300 mg (n = 2)): 2 (100%) n (%)
- Drug-related grade ≥3 AEs (300 mg (n = 2)): 2 (100%) n (%)
- Drug-related serious AEs (300 mg (n = 2)): 0 n (%)
- Grade ≥3 AEs (300 mg (n = 2)): 2 (100%) n (%)
- Serious AE: Acute cholangitis (300 mg (n = 2)): 0 n (%)
- Serious AE: Bronchopneumonia (300 mg (n = 2)): 0 n (%)
- Serious AE: Bronchopulmonary aspergillosis (300 mg (n = 2)): 0 n (%)
- Serious AE: Cardiomyopathy (300 mg (n = 2)): 0 n (%)
- Serious AE: Device-related infection (300 mg (n = 2)): 0 n (%)
- Serious AE: Edema (300 mg (n = 2)): 0 n (%)
- Serious AE: Febrile neutropenia (300 mg (n = 2)): 0 n (%)
- Serious AE: Increased level of fibrin degradation products (300 mg (n = 2)): 0 n (%)
- Serious AE: Pneumonia (300 mg (n = 2)): 0 n (%)
- Serious AE: Sepsis (300 mg (n = 2)): 0 n (%)
- Serious AE: Subdural hematoma (300 mg (n = 2)): 0 n (%)
- Serious AEs (300 mg (n = 2)): 0 n (%)
- AE resulting in permanent discontinuation: elevated lactate dehydrogenase (300 mg/d): 1 n
- AE resulting in permanent discontinuation: pneumonia (300 mg/d): 1 n
- DLTs: grade 3 elevated blood lactate dehydrogenase, amylase, blood creatine phosphokinase levels, and syncope (300 mg/d): 2 n
- patients with a dose decrease (2 patients): 8.3%
- patients with dose interruptions (7 patients): 29.2%
- Anemia (Grade 1-2, N = 24): 0 n (%)
- Bone pain (Grade 1-2, N = 24): 1 (4.2%) n (%)
- Constipation (Grade 1-2, N = 24): 4 (16.7%) n (%)
- Corneal erosion (Grade 1-2, N = 24): 4 (16.7%) n (%)
- Cough (Grade 1-2, N = 24): 3 (12.5%) n (%)
- Diarrhea (Grade 1-2, N = 24): 6 (25%) n (%)
- Disseminated intravascular coagulation (Grade 1-2, N = 24): 1 (4.2%) n (%)
- Dysesthesia (Grade 1-2, N = 24): 2 (8.3%) n (%)
- Dysgeusia (Grade 1-2, N = 24): 2 (8.3%) n (%)
- ECG prolonged QT interval (Grade 1-2, N = 24): 1 (4.2%) n (%)
- Elevated ALT (Grade 1-2, N = 24): 2 (8.3%) n (%)
- Elevated AST (Grade 1-2, N = 24): 2 (8.3%) n (%)
- Elevated blood creatine phosphokinase (Grade 1-2, N = 24): 6 (25%) n (%)
- Elevated blood lactate dehydrogenase (Grade 1-2, N = 24): 7 (29.2%) n (%)
- Elevated liver enzymes (ALT, AST, and alkaline phosphatase) (Grade 1-2, N = 24): 9 (37.5%) n (%)
- Epistaxis (Grade 1-2, N = 24): 2 (8.3%) n (%)
- Febrile neutropenia (Grade 1-2, N = 24): 2 (8.3%) n (%)
- Headache (Grade 1-2, N = 24): 4 (16.7%) n (%)
- Hematoma (Grade 1-2, N = 24): 2 (8.3%) n (%)
- Hypertension (Grade 1-2, N = 24): 5 (20.8%) n (%)
- Hypokalemia (Grade 1-2, N = 24): 2 (8.3%) n (%)
- Hypotension (Grade 1-2, N = 24): 2 (8.3%) n (%)
- Hypoxia (Grade 1-2, N = 24): 2 (8.3%) n (%)
- Increased amylase (Grade 1-2, N = 24): 1 (4.2%) n (%)
- Insomnia (Grade 1-2, N = 24): 2 (8.3%) n (%)
- Lung infection (Grade 1-2, N = 24): 1 (4.2%) n (%)
- Nausea (Grade 1-2, N = 24): 4 (16.7%) n (%)
- Pleural effusion (Grade 1-2, N = 24): 3 (12.5%) n (%)
- Pneumonia (Grade 1-2, N = 24): 1 (4.2%) n (%)
- Pyrexia (Grade 1-2, N = 24): 7 (29.2%) n (%)
- Rash (Grade 1-2, N = 24): 3 (12.5%) n (%)
- Renal impairment (Grade 1-2, N = 24): 5 (20.8%) n (%)
- Sepsis (Grade 1-2, N = 24): 1 (4.2%) n (%)
- Somnolence (Grade 1-2, N = 24): 3 (12.5%) n (%)
